Consider four compounds from article PMC3574227 (Journal of medicinal chemistry, 2013).

Several values for one entry are separate records, joined by “and”; a condition that tells them apart may be missing. Equal values may be shown once.

In assay [1] the test system is human plasma. As to the kind of experiment: Prothrombin time. Conditions: citrated human plasma. The essentials: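 One-stage recalcification PT on a fibrometer. Test compound was made up in citrated pooled normal human plasma and held 30 s at 37 °C. Clotting was then started with prewarmed reconstituted thromboplastin-D. Clotting time was plotted against concentration and fitted to a quadratic trend line, from which the concentration doubling clotting time was taken.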

Assay [2] deals with human plasma. As to the kind of experiment: Activated partial thromboplastin time. Conditions: for concentration required for a 2-fold increase in APTT: citrated human plasma.
A further assay has as its target human factor XIa (Homo sapiens, UniProt P03951). As to the kind of experiment: Direct inhibition of FXIa, chromogenic substrate. The class given is biochemical.
For another assay, the target named is bovine chymotrypsin (Bos taurus, UniProt P00766). As to the kind of experiment: Chromogenic substrate hydrolysis assay, chymotrypsin. Type of assay: biochemical. To be noted: NI = no inhibition observed up to 1.8 mg/mL. The method, boiled down:
(§1)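 Digestive protease counter-screen: bovine trypsin 72.5 ng/mL with S-2222 80 µM, or bovine α-chymotrypsin 500 ng/mL with Spectrozyme CTY 240 µM (in-well levels; substrate chosen from KM). Fractional residual activity was measured spectrophotometrically at six or more serially diluted test compound concentrations, profiled for IC50.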

The target of a further assay is factor VIIa (Homo sapiens, UniProt P08709). As to the kind of experiment: Chromogenic substrate hydrolysis assay, factor VIIa. Type of assay: biochemical. To be noted: NI = no inhibition observed up to 3.7 mg/mL. The essentials: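 Plasma-derived human factor VIIa (8 nM) with 40 nM recombinant tissue factor and Spectrozyme factor VIIa substrate (1000 µM, in well; level chosen from KM). Residual activity was read spectrophotometrically across six or more serially diluted test compound concentrations to build an inhibition profile for IC50.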

The target in a further assay is T1, bovine trypsin (Bos taurus, UniProt P00760).
T1 sequence (P00760 24-246): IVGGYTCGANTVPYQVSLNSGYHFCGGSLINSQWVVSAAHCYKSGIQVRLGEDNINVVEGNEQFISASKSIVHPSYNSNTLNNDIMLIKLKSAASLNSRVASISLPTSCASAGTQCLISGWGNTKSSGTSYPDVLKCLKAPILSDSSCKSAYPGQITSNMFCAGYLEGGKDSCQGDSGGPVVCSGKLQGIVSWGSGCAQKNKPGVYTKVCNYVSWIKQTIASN
Put plainly: Chromogenic substrate hydrolysis assay, trypsin. To be noted: NI = no inhibition observed up to 1.8 mg/mL. The class given is biochemical. The method, boiled down: as §1

The target in another assay is T2, factor XIIa (Homo sapiens, UniProt P00748).
T2 sequence (P00748 373-615 limits assumed): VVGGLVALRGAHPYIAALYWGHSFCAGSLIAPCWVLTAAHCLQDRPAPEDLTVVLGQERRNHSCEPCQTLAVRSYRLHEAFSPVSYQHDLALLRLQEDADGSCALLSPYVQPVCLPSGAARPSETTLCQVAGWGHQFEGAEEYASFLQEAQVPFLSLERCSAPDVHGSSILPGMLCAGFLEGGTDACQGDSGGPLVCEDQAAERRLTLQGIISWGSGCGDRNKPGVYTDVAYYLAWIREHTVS
T2 sequence (P00748 20-372 partner limits assumed): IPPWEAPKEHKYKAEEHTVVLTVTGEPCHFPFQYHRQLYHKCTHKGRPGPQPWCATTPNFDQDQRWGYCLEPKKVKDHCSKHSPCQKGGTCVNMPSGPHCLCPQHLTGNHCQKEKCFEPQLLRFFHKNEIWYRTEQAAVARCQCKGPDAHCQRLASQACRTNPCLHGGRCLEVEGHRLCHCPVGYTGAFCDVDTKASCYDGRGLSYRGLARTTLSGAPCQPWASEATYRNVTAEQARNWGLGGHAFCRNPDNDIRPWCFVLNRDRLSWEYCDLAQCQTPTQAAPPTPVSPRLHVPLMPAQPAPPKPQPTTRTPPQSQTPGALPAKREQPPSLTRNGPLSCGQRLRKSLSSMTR
As to the kind of experiment: Chromogenic substrate hydrolysis assay, factor XIIa. The class given is biochemical. The essentials: (§2)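 Chromogenic substrate hydrolysis with human plasma enzymes, substrate level set from its KM. Enzyme and substrate in well: thrombin 6 nM with Spectrozyme TH 50 µM; factor Xa 1.09 nM with Spectrozyme FXa 125 µM; factor XIIa 5 nM with Spectrozyme FXIIa 125 µM; factor IXa 89 nM with Spectrozyme FIXa 850 µM. Residual activity read spectrophotometrically at six or more serial test compound dilutions, then dose–response fitted.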

In a further assay the target is thrombin (Homo sapiens, UniProt P00734). Put plainly: Chromogenic substrate hydrolysis assay, thrombin. Type of assay: biochemical. The method, boiled down:
as §2

Assay [3] deals with T3, human FXIa (Homo sapiens, UniProt P03951). Put plainly: Competitive inhibition of FXIa by 6 in the presence of UFH. Type of assay: biochemical.
The next assay relates to human whole blood. As to the kind of experiment: Thromboelastography. The essentials: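 Thromboelastography at 37 °C: 200 mM CaCl2 stock placed in cup, then sodium-citrated human whole blood containing test compound or water added to recalcify. The cup oscillated through 4°45′ at 0.1 Hz. R, α, maximum amplitude (MA) and shear elastic modulus G were recorded automatically, with G = 5000 × MA/(100 − MA).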

Assay [4] deals with FXIa Catalytic Domain (FXIa-CD). Put plainly: Michaelis-Menten kinetics of S-2366 hydrolysis by FXIa catalytic domain. The class given is biochemical, human.
Assay [5] deals with T3, human FXIa. As to the kind of experiment: Inhibition of FXIa activation of FIX. The class given is biochemical. Conditions: 6 at 3 µM, FIX 0.5 µM, after 120 min of incubation.
Another assay deals with FXIa Wild Type (Homo sapiens, UniProt P03951). As to the kind of experiment: Michaelis-Menten kinetics of S-2366 hydrolysis by wild-type FXIa. Type of assay: biochemical.
For a further assay, the target named is factor IXa (Homo sapiens, UniProt P00740). As to the kind of experiment: Chromogenic substrate hydrolysis assay, factor IXa. The class given is biochemical. The essentials: as §2
Setting [6] is: 6 over the concentration range of 0–280 µg/mL.

Chain of FXIa Wild Type (P03951 19-387 limits assumed): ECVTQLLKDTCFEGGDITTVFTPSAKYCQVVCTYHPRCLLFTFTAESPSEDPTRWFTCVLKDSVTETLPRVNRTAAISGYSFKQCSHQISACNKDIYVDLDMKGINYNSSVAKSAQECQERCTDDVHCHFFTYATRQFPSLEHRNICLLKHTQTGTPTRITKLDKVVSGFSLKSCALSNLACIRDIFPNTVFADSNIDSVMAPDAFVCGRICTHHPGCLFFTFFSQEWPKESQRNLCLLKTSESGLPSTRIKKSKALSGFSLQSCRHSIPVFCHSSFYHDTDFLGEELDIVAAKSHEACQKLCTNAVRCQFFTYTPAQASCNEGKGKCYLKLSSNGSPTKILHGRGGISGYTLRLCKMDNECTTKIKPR
Chain of FXIa Wild Type (P03951 388-625 limits assumed): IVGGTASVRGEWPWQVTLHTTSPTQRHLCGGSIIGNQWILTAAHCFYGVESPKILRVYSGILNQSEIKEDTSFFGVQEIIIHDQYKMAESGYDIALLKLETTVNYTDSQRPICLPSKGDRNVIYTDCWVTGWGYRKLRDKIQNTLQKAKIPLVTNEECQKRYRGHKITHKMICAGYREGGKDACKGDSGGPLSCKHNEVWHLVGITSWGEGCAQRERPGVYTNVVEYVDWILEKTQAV
T3 sequence (P03951 19-387 limits assumed): as the sequence (P03951 19-387 limits assumed) above
T3 sequence (P03951 388-625 limits assumed): as the sequence (P03951 388-625 limits assumed) above
Chain of human factor XIa (P03951 19-387 limits assumed): as the sequence (P03951 19-387 limits assumed) above
Chain of human factor XIa (P03951 388-625 limits assumed): as the sequence (P03951 388-625 limits assumed) above
Chain of factor IXa (P00740 227-461 limits assumed): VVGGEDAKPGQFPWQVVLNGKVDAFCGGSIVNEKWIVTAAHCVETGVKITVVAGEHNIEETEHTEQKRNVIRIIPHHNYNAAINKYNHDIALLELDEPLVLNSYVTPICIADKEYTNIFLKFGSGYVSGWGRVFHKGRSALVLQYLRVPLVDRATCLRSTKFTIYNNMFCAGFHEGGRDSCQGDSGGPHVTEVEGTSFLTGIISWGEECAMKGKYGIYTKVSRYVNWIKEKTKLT
Chain of factor IXa (P00740 47-191 limits assumed): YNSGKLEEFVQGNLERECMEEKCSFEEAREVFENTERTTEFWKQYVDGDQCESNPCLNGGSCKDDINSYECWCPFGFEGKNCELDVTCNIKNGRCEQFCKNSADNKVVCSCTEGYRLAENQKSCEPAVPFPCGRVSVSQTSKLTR
Chain of factor VIIa (P08709 213-466 limits assumed): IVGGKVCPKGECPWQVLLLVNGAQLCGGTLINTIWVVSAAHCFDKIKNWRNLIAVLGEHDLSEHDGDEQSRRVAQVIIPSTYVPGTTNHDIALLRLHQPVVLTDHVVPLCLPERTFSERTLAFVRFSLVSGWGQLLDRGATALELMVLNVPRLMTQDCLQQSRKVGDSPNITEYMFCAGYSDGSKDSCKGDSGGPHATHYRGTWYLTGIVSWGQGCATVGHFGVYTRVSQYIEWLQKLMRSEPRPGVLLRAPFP
Chain of factor VIIa (P08709 61-212 limits assumed): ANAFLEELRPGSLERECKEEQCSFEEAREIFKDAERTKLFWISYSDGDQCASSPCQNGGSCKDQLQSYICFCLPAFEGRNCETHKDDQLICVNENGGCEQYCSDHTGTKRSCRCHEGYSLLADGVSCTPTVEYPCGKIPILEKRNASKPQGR
Chain of factor VIIa (P13726 33-295 partner): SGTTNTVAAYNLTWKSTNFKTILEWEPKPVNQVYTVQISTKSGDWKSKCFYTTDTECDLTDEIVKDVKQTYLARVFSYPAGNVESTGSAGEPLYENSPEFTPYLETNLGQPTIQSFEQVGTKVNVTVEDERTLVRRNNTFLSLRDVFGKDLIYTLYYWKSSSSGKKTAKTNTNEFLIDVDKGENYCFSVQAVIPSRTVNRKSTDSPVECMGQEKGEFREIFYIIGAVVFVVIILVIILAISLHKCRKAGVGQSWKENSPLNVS

Take `O=C(/C=C/c1ccc(OS(=O)(=O)[O-])c(OS(=O)(=O)[O-])c1)O[C@@H]1C[C@](O)(C(=O)[O-])C[C@@H](OS(=O)(=O)[O-])[C@H]1OS(=O)(=O)[O-].[Na+].[Na+].[Na+].[Na+].[Na+]` [Molecule 4, sulfated chlorogenic acid]: in the assay on human plasma [1], the “concentration required for a 2-fold increase in PT” value is “much higher”. The “concentration required for a 2-fold increase in APTT” value in the assay with human plasma [2] was “much higher”.

Regarding `O=C(OC[C@H]1O[C@@H](OC(=O)c2cc(O)c(O)c(O)c2)[C@H](OC(=O)c2cc(O)c(O)c(O)c2)[C@@H](OC(=O)c2cc(O)c(O)c(O)c2)[C@@H]1OC(=O)c1cc(O)c(O)c(O)c1)c1cc(O)c(O)c(O)c1` [Molecule 5, pentagalloyl glucopyranoside, reference compound], the “inhibition of FXIa proteolytic activity” value against human factor XIa (highest concentration tested (300 µM)) was “completely inactive”.

With `COc1cc([C@H]2Oc3cc([C@H]4Oc5cc(OS(=O)(=O)[O-])cc(O)c5C(=O)[C@@H]4OS(=O)(=O)[O-])ccc3O[C@@H]2COS(=O)(=O)[O-])ccc1OS(=O)(=O)[O-].[Na+].[Na+].[Na+].[Na+]` [Molecule 2, sulfated silibinin], the “concentration required for a 2-fold increase in PT” value with human plasma [1] is on record as “much higher”. Further, in the assay on human plasma [2], the “concentration required for a 2-fold increase in APTT” value is “much higher”.

With `O=C(OC[C@H]1O[C@@H](OC(=O)c2cc(OS(=O)(=O)[O-])c(O)c(OS(=O)(=O)[O-])c2)[C@H](OC(=O)c2cc(OS(=O)(=O)[O-])c(O)c(OS(=O)(=O)[O-])c2)[C@@H](OC(=O)c2cc(OS(=O)(=O)[O-])c(O)c(OS(=O)(=O)[O-])c2)[C@@H]1OC(=O)c1cc(OS(=O)(=O)[O-])c(O)c(OS(=O)(=O)[O-])c1)c1cc(OS(=O)(=O)[O-])c(O)c(OS(=O)(=O)[O-])c1.[Na+].[Na+].[Na+].[Na+].[Na+].[Na+].[Na+].[Na+].[Na+].[Na+]` [Molecule 6, sulfated pentagalloylglucoside], the IC50 result was “no inhibition” against bovine chymotrypsin; “no inhibition” against factor VIIa; “no inhibition” against bovine trypsin; 16 µM at human FXIa [3]; 0.612 µM against human factor XIa. Further, the “concentration required for a 2-fold increase in PT” value in the assay on human plasma [1] is given as 298 µg/mL. Moreover, the HS on factor XIIa came to 3.0 ± 1.8; at human FXIa [3] (UFH 0 µM) it was 1.3 ± 0.1; on human FXIa [3] (UFH 0.13 µM), 1.4 ± 0.2; at human FXIa [3] (UFH 3.33 µM), 1.7 ± 0.2; on human FXIa [3] (UFH 33.3 µM), 4.0 ± 0.9; on factor IXa, 2.2 ± 0.6. Besides, the ΔY at thrombin was 83 ± 10. In addition, on human factor XIa, the “selectivity for FXIa over other relevant enzymes” value is “at least 200 fold”. For the same compound, the “HS (Hill slope)” value on human factor XIa (S-2366 hydrolysis, pH 7.4, 37 °C) was determined as 1.3 ± 0.1. Further, the “G (shear elastic modulus strength)” value in the assay on human whole blood (6 at 20 µg/mL) is listed as 8.2 × 10^3 kDynes/cm^3; with human whole blood (6 at 135 µg/mL) it was 5.0 × 10^3 kDynes/cm^3; in the assay on human whole blood (6 at 190 µg/mL) it was 3.8 × 10^3 kDynes/cm^3; in the assay on human whole blood (6 at 280 µg/mL), 0.9 × 10^3 kDynes/cm^3. Further, the “reduction of G” value in the assay with human whole blood (setting [6]) is given as roughly 8 fold. In addition, in the assay with human whole blood (setting [6]), the “reduction of MA” value is ~ 4 fold. For the same compound, in [4], the “retention of inhibitory potency with the catalytic domain of FXIa” value was ~ 100%. Besides, in assay [4] (6 from 0 to 5.0 µg/mL), the “decrease of VMAX” value is listed as roughly 5 fold. The VMAX in assay [4] ([6] 0.5 µg/mL) is 53.9 ± 1.4 mAU/min; on FXIa Wild Type ([6] 0.005 µg/mL) it was 93.7 ± 3.2 mAU/min; on FXIa Wild Type ([6] 0.5 µg/mL), 74.6 ± 2.6 mAU/min; on FXIa Wild Type ([6] 2.5 µg/mL) it was 56.9 ± 1.5 mAU/min; at FXIa Wild Type ([6] 5.0 µg/mL), 32.3 ± 2.1 mAU/min; at FXIa Wild Type ([6] 50.0 µg/mL), 17.2 mAU/min and 17.2 ± 1.2 mAU/min. The “formation of FIXaβ” value on human FXIa [5] is given as “not detectable”. Besides, the “less effective than enoxaparin at molar levels” value in the assay with human plasma [2] (molar basis) came to 36 fold.
